Test results taken from ChEMBL document CHEMBL1149910, “2-(6-aryl-3(Z)-hexen-1,5-diynyl)anilines as a new class of potent antitubulin agents” (J Med Chem, 2008).
The source made the active and inactive calls. The rule behind the calls is not given here.

Assays:
[1] = tested on: DU-145; test: Cytotoxicity against human DU145 cells; assay type: functional
Outline: (§1)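 Tested in the NCI in vitro antitumor screening protocol across a tumor cell line panel. GI₅₀ is the concentration producing a 50% reduction in cell growth.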

[2] = tested on: SF-295; test: Cytotoxicity against human SF295 cells; assay type: functional; outline: as §1
[3] = tested on: MDA-MB-231; test: Effect on microtubule depolymerization in human MDA-MB-231 cells assessed as disorganized microtubule cytoskeleton at 3.6 uM after 2 hrs relative to control; assay type: functional, cell-based
Outline: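 MDA-MB-231/ATCC cells grown on glass coverslips (1 × 10⁴ cells) for 24 h, then exposed to 3.6, 9, 18, 27 or 36 µM at 37 °C for 2 h. Fixed in 4% paraformaldehyde, permeabilized with Triton X-100, and immunostained for α-tubulin and ninein with DAPI counterstain. Interphase microtubule networks compared with untreated cells by confocal microscopy.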

[4] = tested on: MDA-MB-435; test: (§2) Cytotoxicity against human MDA-MB-435 cells; assay type: functional; outline: as §1
[5] = tested on: MDA-MB-435; test: as §2; assay type: functional; outline: as §1; remark: listed apart in the source
[6] = tested on: MDA-MB-231; test: Cell cycle arrest in human MDA-MB-231 cells assessed as accumulation of >4N cells at 36.0 uM after 72 hrs by flow cytometry; assay type: functional
[7] = tested on: KM12; test: Cytotoxicity against human KM12 cells; assay type: functional; outline: as §1
[8] = tested on: OVCAR-3; test: Cytotoxicity against human OVCAR-3 cells; assay type: functional; outline: as §1
[9] = tested on: IGROV-1; test: Cytotoxicity against human IGROV1 cells; assay type: functional; outline: as §1
[10] = tested on: HL-60; test: Cytotoxicity against human HL60 cells; assay type: functional; outline: as §1
[11] = tested on: 786-0; test: Cytotoxicity against human 786-0 cells; assay type: functional; outline: as §1
[12] = tested on: K562; test: Cell cycle arrest in human K562 cells assessed as accumulation at G0/G1 phase at 50 uM after 24 hrs by flow cytometry; assay type: functional
Outline: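 K-562 human leukemia cells were grown in RPMI 1640 with 10% fetal calf serum, glutamine and penicillin/streptomycin at 37 °C in 5% CO₂. Cells were exposed to compound at 50 µM for 24 h, then pelleted and PBS-washed. They were fixed in ice-cold ethanol for 30 min, treated with 1 mg/mL RNase A at 37 °C for 30 min, and stained with propidium iodide and Triton X-100 for 30 min at room temperature in the dark. Per-phase and sub-G1 percentages came from flow cytometry gating.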

[13] = tested on: SW-620; test: Cytotoxicity against human SW620 cells; assay type: functional; outline: as §1
[14] = tested on: HCT-15; test: Cytotoxicity against human HCT15 cells; assay type: functional; outline: as §1
[15] = tested on: HOP-92; test: Cytotoxicity against human HOP92 cells; assay type: functional; outline: as §1
[16] = tested on: MDA-MB-231; test: Cell cycle arrest in human MDA-MB-231 cells assessed as accumulation of 4N cells at 27.0 uM after 72 hrs by flow cytometry; assay type: functional
[17] = tested on: MDA-MB-231; test: Cell cycle arrest in human MDA-MB-231 cells assessed as accumulation of 2N cells at 18.0 uM after 24 hrs by flow cytometry; assay type: functional
[18] = tested on: MDA-MB-231; test: Cell cycle arrest in human MDA-MB-231 cells assessed as accumulation of >4N cells at 36.0 uM after 24 hrs by flow cytometry; assay type: functional
[19] = tested on: MDA-MB-231; test: Cell cycle arrest in human MDA-MB-231 cells assessed as accumulation of 2N cells at 27.0 uM after 72 hrs by flow cytometry; assay type: functional
[20] = tested on: SN12C; test: Cytotoxicity against human SN12C cells; assay type: functional; outline: as §1
[21] = tested on: A549; test: Cytotoxicity against human A549/ATCC cells; assay type: functional; outline: as §1
[22] = tested on: TK-10; test: Cytotoxicity against human TK10 cells; assay type: functional; outline: as §1
[23] = tested on: MDA-MB-231; test: Cell cycle arrest in human MDA-MB-231 cells assessed as accumulation of 2N cells at 9.0 uM after 24 hrs by flow cytometry; assay type: functional
[24] = tested on: U-251; test: Cytotoxicity against human U251 cells; assay type: functional; outline: as §1
[25] = Cytotoxicity against human […] cells; assay type: functional; outline: as §1
[26] = tested on: MDA-MB-231; test: Cell cycle arrest in human MDA-MB-231 cells assessed as accumulation at sub-G1 phase at 36.0 uM after 24 hrs by flow cytometry; assay type: functional
[27] = tested on: SK-MEL-28; test: Cytotoxicity against human SK-MEL28 cells; assay type: functional
Outline: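 Tested in the NCI in vitro antitumor screening protocol against human tumour cell lines.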

[28] = tested on: MDA-MB-231; test: Cell cycle arrest in human MDA-MB-231 cells assessed as accumulation of >4N cells at 9.0 uM after 24 hrs by flow cytometry; assay type: functional
Outline: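 MDA-MB-231/ATCC cells were grown in DMEM with 10% fetal bovine serum, […], 1% nonessential amino acids, penicillin and streptomycin at 37 °C in 5% CO₂. They were exposed to 3.6, 9.0, 18, 27 or 36 µM for 24 or 72 h, with colchicine as control. DNA content was then read by flow cytometry, and […] cells were scored.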

[29] = tested on: MDA-MB-231 (Homo sapiens); test: Induction of apoptosis in human MDA-MB-231 cells assessed as induction of caspase 3 activation at 36 uM after 72 hrs by colorimetric assay relative to control
[30] = tested on: PC-3; test: Cytotoxicity against human PC3 cells; assay type: functional; outline: as §1
[31] = tested on: MDA-MB-231; test: Cell cycle arrest in human MDA-MB-231 cells assessed as accumulation at sub-G1 phase at 3.6 uM after 72 hrs by flow cytometry; assay type: functional
[32] = tested on: MDA-MB-231; test: Cell cycle arrest in human MDA-MB-231 cells assessed as accumulation of 4N cells at 18.0 uM after 24 hrs by flow cytometry; assay type: functional
[33] = tested on: MDA-MB-231; test: Cell cycle arrest in human MDA-MB-231 cells assessed as accumulation of 4N cells at 36.0 uM after 24 hrs by flow cytometry; assay type: functional
[34] = tested on: SR; test: Cytotoxicity against human SR cells; assay type: functional; outline: as §1
[35] = tested on: UO-31; test: Cytotoxicity against human UO31 cells; assay type: functional
Outline: (§3)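 NCI in vitro antitumor screening protocol; GI50 taken as the concentration giving 50% reduction in cell growth.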

[36] = tested on: UACC-62; test: Cytotoxicity against human UACC62 cells; assay type: functional; outline: as §3
[37] = read-out: LC50 (the source's name)

Nc1ccccc1C#C/C=C\C#Cc1ccccc1C(F)(F)F
GI50 [1]: 3.08 µM | TGI [1]: 18.4 µM | CC50 [1, 37]: 48.5 µM | GI50 [2]: 0.396 µM | TGI [2]: 2.6 µM | CC50 [2, 37]: 26.8 µM | Activity [3]: Active | GI50 [4]: 0.4 µM | TGI [4]: 0.53 µM | GI50 [5]: 0.398 µM | Activity [6]: 9.7% | GI50 [7]: 0.371 µM | TGI [7]: 20.3 µM | CC50 [7, 37]: > 100 µM | GI50 [8]: 0.63 µM | TGI [8]: 0.959 µM | CC50 [8, 37]: 24.1 µM | GI50 [9]: 0.349 µM | TGI [9]: 31.1 µM | CC50 [9, 37]: > 100 µM | GI50 [10]: 0.358 µM | TGI [10]: > 100 µM | CC50 [10, 37]: > 100 µM | GI50 [11]: 0.7 µM | TGI [11]: 17.7 µM | CC50 [11, 37]: 67 µM | Activity [12]: 6.7% | GI50 [13]: 0.479 µM | TGI [13]: 19.7 µM | CC50 [13, 37]: 69.2 µM | GI50 [14]: 1.26 µM | GI50 [15]: 20.4 µM | TGI [15]: 48.6 µM | CC50 [15, 37]: > 100 µM | Activity [16]: 15% | Activity [17]: 9.5% | Activity [18]: 36.3% | Activity [19]: 6.8% | GI50 [20]: 0.348 µM | TGI [20]: 6.52 µM | CC50 [20, 37]: 30.9 µM | GI50 [21]: 0.745 µM | TGI [21]: 15.2 µM | CC50 [21, 37]: 59.5 µM | GI50 [22]: 8.3 µM | TGI [22]: 27.9 µM | CC50 [22, 37]: 78.4 µM | Activity [23]: 9.3% | GI50 [24]: 0.666 µM | TGI [24]: 17.5 µM | CC50 [24, 37]: 45.4 µM | GI50 [25]: 0.746 µM | TGI [25]: > 100 µM | CC50 [25, 37]: > 100 µM | Activity [26]: 23.6% | TGI [27]: 30.1 µM | CC50 [27, 37]: 80.2 µM | Activity [28]: 34% | fold change (FC) [29]: 3.4 | GI50 [30]: 2.35 µM | TGI [30]: 24.9 µM | CC50 [30, 37]: 94.2 µM | Activity [31]: 47.2% | Activity [32]: 31.9% | Activity [33]: 33.6% | GI50 [34]: 0.247 µM | TGI [34]: 0.691 µM | CC50 [34, 37]: > 100 µM | GI50 [35]: 3.06 µM | TGI [35]: 25.1 µM | CC50 [35, 37]: 94.9 µM | TGI [36]: 0.808 µM | GI50 ([36]; read-out: GI50): 0.261 µM | CC50 [36, 37]: 29 µM | GI50 ([36]; read-out: pGI50 (converted)): 0.251 µM
